Calls of active or inactive are those of the source. The calls are words filed in the database; no cut-off is given here.
Key:
[1] = target: T1, Free fatty acid receptor 1 (Homo sapiens, UniProt O14842); assay: Displacement of 3-[4-({2',6'-dimethyl-6-[(4-[3H])phenylmethoxy]biphenyl-3-yl}methoxy)phenyl] propanoic acid from human GPR40 receptor expressed in CHO cell membrane after 90 mins by liquid scintillation counting in the presence of 0.2% BSA; format: cell membranes
Procedure, shortened: (§1)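 Membranes from CHO lines stably expressing human or rat GPR40, buffer 25 mmol/L Tris-HCl pH 7.5, 5 mmol/L EDTA, protease inhibitors, 0.05% CHAPS, 0.2% fatty-acid-free BSA. Tritiated ligand at 2 or 6 nmol/L with graded test compound, 90 min room temperature, GF/C filtration, scintillation counting. Nonspecific binding: 10 μmol/L unlabeled ligand. IC50 by nonlinear regression, Ki = IC50/(1+[L]/Kd).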

[2] = target: Free fatty acid receptor 1 (Rattus norvegicus, UniProt Q8K3T4); assay: Displacement of 3-[4-({2',6'-dimethyl-6-[(4-[3H])phenylmethoxy]biphenyl-3-yl}methoxy)phenyl] propanoic acid from rat GPR40 receptor expressed in CHO cell membrane after 90 mins by liquid scintillation counting in the presence of 0.2% BSA; format: cell membranes; procedure, shortened: as §1
Chain of Free fatty acid receptor 1 (Rattus norvegicus, UniProt Q8K3T4) (Q8K3T4 whole entry): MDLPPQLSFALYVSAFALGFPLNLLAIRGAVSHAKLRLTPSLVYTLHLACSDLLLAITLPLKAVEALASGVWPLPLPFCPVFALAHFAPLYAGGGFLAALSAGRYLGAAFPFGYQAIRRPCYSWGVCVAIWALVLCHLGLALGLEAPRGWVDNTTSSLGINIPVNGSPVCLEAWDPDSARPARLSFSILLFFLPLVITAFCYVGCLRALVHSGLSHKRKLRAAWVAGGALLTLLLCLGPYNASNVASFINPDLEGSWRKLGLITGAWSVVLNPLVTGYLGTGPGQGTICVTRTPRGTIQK

[3] = target: T1, Free fatty acid receptor 1; assay: Agonist activity at human GPR40 receptor expressed in CHO cells assessed as increase in intracellular calcium level for 90 secs by FLIPR assay in the presence of 0.1% BSA; format: functional, cell-based
Procedure, shortened: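 CHO dhfr cells stably expressing human GPR40 plated overnight, loaded 60 min at 37 °C with Fluo 4 AM (2.5 μg/mL), 2.5 mmol/L probenecid, 0.1% fatty acid-free BSA. Ca2+ rise after compound addition read 90 s; response scaled between vehicle (0%) and 10 μM γ-linolenic acid (100%).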

[4] = Cytotoxicity against human HepG2 cells assessed as intracellular ATP level at 30 uM after 24 hrs by ATPlite assay relative to control; format: cell-based; settings: read-out: Activity
Procedure, shortened: (§2)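 HepG2 cells seeded 2 × 10^4/well, treated 1 day in DMEM with 0.5% FBS, 2 mM L-glutamine, 1 mM pyruvate. ATP measured by ATPlite luminescence; % of 1% DMSO control (RLU ratio ×100), n = 3.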

[5] = Cytotoxicity against human HepG2 cells assessed as intracellular ATP level at 10 uM after 24 hrs by ATPlite assay relative to control; format: cell-based; settings: read-out: Activity; procedure, shortened: as §2
HepG2 [6] = assay: Induction of apoptosis in human HepG2 cells assessed as caspase 3/7 activity at 30 uM after 24 hrs by caspase Glo assay relative to staurosporine; format: cell-based; settings: hepg2, 24 h
Procedure, shortened: (§3)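 HepG2 cells seeded 2 × 10^4/well, treated 1 day in DMEM with 0.5% FBS, 2 mM L-glutamine, 1 mM pyruvate. Caspase-Glo 3/7 luminescence; activity = (compound − 1% DMSO)/(30 μM staurosporine − 1% DMSO) ×100, n = 3.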

HepG2 [7] = assay: Induction of apoptosis in human HepG2 cells assessed as caspase 3/7 activity at 10 uM after 24 hrs by caspase Glo assay relative to staurosporine; format: cell-based; settings: hepg2, 24 h; procedure, shortened: as §3
[8] = Lipophilicity, log D of the compound by RP-HPLC analysis; format: physicochemical
Rattus norvegicus [9] = assay: Insulinotropic activity in po dosed fasted Wistar fatty rat assessed as decrease in blood glucose level administered 30 mins prior to glucose-challenge by oral glucose tolerance test relative to vehicle treated control; format: functional, organism-based
Procedure, shortened: (§4)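 Thirteen-week-old female Wistar fatty rats, overnight fasted, grouped on body weight, PG, TG, NEFA (n = 6). Oral dose (0.1–1 mg/kg, 0.5% methylcellulose vehicle) 30 min before oral glucose 1 g/kg; tail-vein blood at 0, 10, 30, 60, 120 min; plasma glucose by analyzer, insulin by RIA.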

Rattus norvegicus [10] = assay: Insulinotropic activity in po dosed fasted Wistar fatty rat assessed as increase in insulin secretion administered 30 mins prior to glucose-challenge by oral glucose tolerance test relative to vehicle treated control; format: functional, organism-based; procedure, shortened: as §4
Rattus norvegicus [11] = assay: Insulinotropic activity in fasted Wistar fatty rat assessed as decrease in blood glucose level at 0.3 mg/kg, po administered 30 mins prior to glucose-challenge by oral glucose tolerance test relative to vehicle treated control; format: functional, organism-based; parameters: dose 0.3 mg/kg; procedure, shortened: as §4
Rattus norvegicus [12] = assay: Induction of hypoglycemia in fasted Sprague-Dawley rat assessed as decrease in plasma glucose level below normal fasting level at 30 mg/kg, po; format: organism-based; parameters: dose 30 mg/kg, route oral; settings: in vivo
Procedure, shortened: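 Eight-week-old male SD rats fasted overnight, grouped by body weight (n = 6), single oral dose in 0.5% methylcellulose vehicle; tail-vein blood before and 0.5, 1, 2, 3 h after dosing; plasma glucose by analyzer, insulin by ELISA; mean ± SD.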

Rattus norvegicus [13] = assay: Toxicity in rat assessed as adverse effect at 15 to 150 mg/kg, po after 4 weeks; format: organism-based; parameters: dose 15-150 mg/kg, route oral; settings: in vivo, 672 h
Procedure, shortened: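 Normal rats dosed orally at 15, 50 and 150 mg/kg for 4 weeks; adverse effects recorded.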

[14] = Metabolic stability in human hepatic microsomes; format: ADME; settings: liver microsomes, read-out: Stability
Rattus norvegicus [15] = assay: Induction of hypoglycemia in fasted Sprague-Dawley rat assessed as increase in insulin secretion level at 30 mg/kg, po after 30 mins; settings: in vivo, 0.5 h

T1 sequence (O14842 whole entry): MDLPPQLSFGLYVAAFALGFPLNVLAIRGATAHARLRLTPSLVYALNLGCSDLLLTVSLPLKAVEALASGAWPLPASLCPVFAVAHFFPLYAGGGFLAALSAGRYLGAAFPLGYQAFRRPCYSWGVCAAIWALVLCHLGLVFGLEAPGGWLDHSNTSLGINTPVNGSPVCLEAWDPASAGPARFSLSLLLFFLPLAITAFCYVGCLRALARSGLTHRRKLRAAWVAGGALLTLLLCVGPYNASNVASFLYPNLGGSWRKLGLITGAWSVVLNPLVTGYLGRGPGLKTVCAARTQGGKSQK

- Ki [1]: 19 nM
- Ki [2]: 4.5 nM
- EC50 [3]: 29 nM
- logD [8]: 2.14
- microsomal CLint [14]: 2 µL/min/mg
Compound: Cc1cc(OCC2(O)CCS(=O)(=O)CC2)cc(C)c1-c1cccc(CNc2ccc(CCC(=O)O)c(F)c2)c1
- viability at 24 h, 30 µM [4]: 75.9%
- viability at 24 h, 10 µM [5]: 88.1%
- Activity (HepG2 [6]): 0.5%
- Activity (HepG2 [7]): 0.8%
- Activity (Rattus norvegicus [9]): Dose-dependent effect
- Activity (Rattus norvegicus [10]): Dose-dependent effect
- Activity (Rattus norvegicus [11]): Active
- Activity (Rattus norvegicus [12]): Non-toxic
- Activity (Rattus norvegicus [13]): Non-toxic
- Activity (Rattus norvegicus [15]): Toxic

— ChEMBL document CHEMBL2046346, “Discovery of phenylpropanoic acid derivatives containing polar functionalities as potent and orally bioavailable G protein-coupled receptor 40 agonists for the treatment of type 2 diabetes” (J Med Chem, 2012)
